# Rev-erbA mod – modulators of Rev-erb alpha DNA binding, primary screen, biochemical, FITC-DNA, fluorescence polarization, uHTS; Nuclear receptor subfamily 1 group D member 1 (Homo sapiens), P20393; Rev-erbα–FITC-DNA binding, 90 min; activity, % at 10 µM; hit rate 0.79% among 370,000;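 active = activity above about 14%, limit read from the data; passing the limit was not always enough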
# MC4R antag cAMP – MC4R antagonists of cAMP signaling, primary screen, cell-based, TR-FRET, antagonist arm of biased-ligand search; hit rate 0.48% among 360,000; Melanocortin receptor 4 (Homo sapiens), P32245; AID 540295, 2011; inhibition, % at 6.5 µM; MC4R-expressing cells, MTII-stimulated cAMP, LANCE TR-FRET;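 active = inhibition above its plate's cutoff, the mean of tested wells on that plate plus 3 SD, cut at about 29% in these data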
# Target sequence (P32245 whole entry, looked up): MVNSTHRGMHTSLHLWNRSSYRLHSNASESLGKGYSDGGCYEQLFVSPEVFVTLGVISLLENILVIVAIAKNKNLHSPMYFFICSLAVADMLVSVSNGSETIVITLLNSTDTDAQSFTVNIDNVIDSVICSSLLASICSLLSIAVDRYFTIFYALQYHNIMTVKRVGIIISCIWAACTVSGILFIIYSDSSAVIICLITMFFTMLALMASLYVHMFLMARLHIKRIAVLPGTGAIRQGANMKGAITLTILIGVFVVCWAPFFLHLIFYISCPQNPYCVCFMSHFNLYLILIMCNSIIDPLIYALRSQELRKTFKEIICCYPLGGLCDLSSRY
#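 Material: U2OS-MC4R stable cell line | Reagent: Melanotan II challenge after compound preincubation | Doses: One concentration, 6.5 µM nominal | Incubation: 30-min compound preincubation, 1-h Melanotan II challenge, 1-h detection, room temperature | Signal: TR-FRET cAMP assay | Replicates: One well per compound, no replicates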
# NR2E3 ag-1 – inhibitors of NR2E3-RetCOR corepressor binding, primary screen, NR2E3 agonist project, biochemical, TR-FRET, GST-NR2E3, biotin-RetCOR; Photoreceptor-specific nuclear receptor (Homo sapiens), Q9Y5X4; hit rate 0.12% among 320,000; 1536-well; inhibition of corepressor binding, % at 4.78 µM;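 active = percent inhibition above the cutoff of mean plus 3 SD of all tested compounds, set per screening campaign, cut at about 20% in these data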
# Target sequence (Q9Y5X4 whole entry, looked up): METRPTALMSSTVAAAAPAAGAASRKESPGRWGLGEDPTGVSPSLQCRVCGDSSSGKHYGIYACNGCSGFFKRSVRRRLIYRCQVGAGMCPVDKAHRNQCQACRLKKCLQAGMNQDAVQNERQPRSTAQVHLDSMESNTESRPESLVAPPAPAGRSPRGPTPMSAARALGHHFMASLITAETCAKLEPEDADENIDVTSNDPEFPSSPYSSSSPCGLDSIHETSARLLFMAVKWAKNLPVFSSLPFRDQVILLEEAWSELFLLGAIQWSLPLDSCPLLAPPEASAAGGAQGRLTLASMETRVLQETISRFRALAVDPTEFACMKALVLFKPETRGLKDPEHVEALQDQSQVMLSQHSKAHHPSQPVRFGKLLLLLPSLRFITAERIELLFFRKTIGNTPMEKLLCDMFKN
#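 System: GST-tagged NR2E3 plus biotinylated RetCOR corepressor; Buffer or medium: pH 7.5 Tris-based buffer; Probe or stimulus: RetCOR corepressor, biotinylated, 7 nM; Doses: compound at 4.8 µM, single dose; Schedule: 5 h incubation at 4 °C; Technique: time-resolved FRET; Evaluation: percent inhibition of TR-FRET ratio; Replication: one well per compound, singlicate testing.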
# PG9 binder – binders of HIV-1 gp120 antibody PG9, primary screen, biochemical, TR-FRET; hit rate 0.43% among 360,000; TR-FRET gp120-PG9 antibody binding; AID 624416, 2012; HIV-1 gp120 / PG9 antibody interaction; inhibition, % at 6.7 µM; in the data active = inhibition above about 8.5%
# NR2E3 ag-2 – NR2E3 agonists in two-hybrid cells, primary screen, cell-based, luminescence, CHO-S, Gal4-NCOR/VP16-NR2E3; Photoreceptor-specific nuclear receptor (Homo sapiens), Q9Y5X4; luciferase; inhibition of corepressor binding, % at 3.98 µM; hit rate 0.35% among 360,000; AID 602229, 2012;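 active = inhibition above the mean of all tested compounds plus 3 SD, cut at about 70% in these data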;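 note: higher means lower luciferase signal from less NR2E3 corepressor binding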
# MC4R barr agon – MC4R agonists recruiting beta-arrestin, primary screen, cell-based, luminescence, agonist arm of biased-ligand search. activation, % at 8.9 µM. Melanocortin receptor 4 (Homo sapiens), P32245. hit rate 0.98% among 360,000. U2OS MC4R beta-arrestin complementation; percent of melanotan II response, DMSO zero. AID 540308, 2011;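 active = activation above a per-plate cutoff, the mean activation of sample wells on that plate plus 3 SD, cut at about 8% in these data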
# NR2E3 ag confirm-1 – NR2E3 agonists, confirmation, biochemical, TR-FRET | shares compounds with NR2E3 ag-1 | cell-free NR2E3 corepressor release, 5 h | activation (reported as inhibition), % at 3.98 µM | hit rate 39% among 360 | AID 2379, 2010; in the data active = activation above about 20%
# PPARg-NCOR2 ag – agonists of PPARg-NCOR2 corepressor interaction, counter-screen for NR2E3 agonist project, biochemical, TR-FRET. shares compounds with NR2E3 ag-1. inhibition, % at 3.98 µM. TR-FRET PPARg-NCOR2 coregulator interaction. hit rate 45% among 360. AID 504787, 2011; in the data active = inhibition above about 20%
# U2OS cAMP counter – nonselective cAMP signaling inhibitors, parental cells, counter-screen for MC4R biased antagonist project, cell-based, TR-FRET, U2OS, forskolin, triplicate; shares compounds with MC4R antag cAMP; LANCE TR-FRET; inhibition, % at 6.5 µM; hit rate 26% among 1,600; AID 602193, 2012;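 active = mean inhibition over triplicates above the low-control well mean plus 3 SD, set per campaign, cut at about 13% in these data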;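 note: signal is single emission at 671 nm which falls as cellular cAMP rises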
# MC4R cAMP antag – MC4R cAMP antagonists, retest, confirmation, cell-based, TR-FRET; inhibition, % at 6.5 µM; hit rate 27% among 1,600; MC4R-expressing cells, MTII-stimulated cAMP; shares compounds with MC4R antag cAMP; in the data active = inhibition above about 29%
# MC4R barr ag – MC4R beta-arrestin agonists, retest, confirmation, cell-based, luminescence, U2OS. shares compounds with MC4R barr agon. U2OS MC4R beta-arrestin recruitment; scaled DMSO 0%, Melanotan II 100%. activation, % at 8.9 µM. hit rate 31% among 2,400. AID 602192, 2012;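 active = mean activation across replicates above the hit cutoff set in the earlier primary screen, cut at about 8% in these data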
# MOR-DOR barr ag – agonists of MOR-DOR heterodimerization, counter-screen for MC4R biased agonist project, cell-based, luminescence; AID 602194, 2012; U2OS PathHunter beta-arrestin, beta-gal luminescence; percent of deltorphin B response, DMSO zero; shares compounds with MC4R barr agon; hit rate 5.8% among 2,400; activation, % at 9.2 µM;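 active = mean activation across replicates exceeds the hit threshold derived in the earlier primary screen, cut at about 18% in these data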
# NR2E3 ag confirm-2 – NR2E3 agonist confirmation in cells, cell-based, luminescence, CHO-S two-hybrid; shares compounds with NR2E3 ag-2; CHO-S mammalian two-hybrid NR2E3-NCOR, luciferase luminescence; inhibition, % at 3.98 µM; hit rate 51% among 2,300;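 active = average inhibition above a cutoff equal to the mean inhibition of all tested compounds plus one SD, cut at about 70% in these data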
# VP16 counter – GAL4-VP16 reporter modulators, confirmation, counter-screen for NR2E3 agonist project, cell-based, luminescence, CHO-S, high throughput. shares compounds with NR2E3 ag-2. CHO-S GAL4-VP16 luciferase reporter. inhibition, % at 3.98 µM. hit rate 29% among 2,300;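 active = mean inhibition above a cutoff equal to the average over all tested compounds plus one standard deviation, cut at about 70% in these data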;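 note: luciferase from a UAS reporter driven by GAL4-VP16 transactivation; higher means less reporter light so more repression of VP16 activity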
# Numbers stand for hits; i = inactive; nt = no result given. Hits are enriched below; roughly 2.7% of the tested compounds scored in any of these assays.
SMILES,Rev-erbA mod,MC4R antag cAMP,NR2E3 ag-1,PG9 binder,NR2E3 ag-2,MC4R barr agon,U2OS cAMP counter,MC4R cAMP antag,others
Clc1ccc(COC(Cn2ccnc2)c2ccc(Cl)cc2Cl)cc1 (stereo not drawn),i,i,i,i,i,i,nt,nt,
O=C1NC(=O)N(Cc2ccccc2Cl)C(=O)/C1=C/c1cccs1,i,36,i,i,i,i,16,30,
COCCNC(=O)c1c(NC(=O)c2ccc(Br)o2)n(Cc2ccccc2)c2nc3ccccc3nc12,i,i,23,i,i,i,nt,nt,NR2E3 ag confirm-1=i;PPARg-NCOR2 ag=i
Cc1ccc(/C=C2\C(=O)NC(=O)N(Cc3ccccc3Cl)C2=O)o1,i,i,i,i,i,i,nt,nt,
Cc1ccc2cc(C=C(C#N)C#N)c(Cl)nc2c1,i,i,i,i,i,i,nt,nt,
Cc1cc(/C=C2\C(=O)NC(=O)N(Cc3ccco3)C2=O)c(C)n1-c1ccc(O)cc1,i,30,i,i,i,i,i,i,
Cc1cccc(OP(=O)(Nc2ccc(F)cc2)Oc2cccc(C)c2)c1,i,i,i,i,i,i,nt,nt,
CN(C)C(Cc1ccccc1)C(=O)c1c[nH]c2ccccc12 (stereo not drawn),i,i,i,i,i,i,nt,nt,
O=C1NC(=O)N(Cc2ccc(F)cc2)C(=O)/C1=C\c1ccoc1,i,i,i,i,i,i,nt,nt,
Cc1nn(Cc2ccccc2)c(C)c1C=C1C(=O)NC(=S)NC1=O,i,i,i,i,i,i,nt,nt,
CN1CCCN(C(=O)COc2ccccc2Br)CC1,i,i,i,i,i,i,nt,nt,
Cc1ccccc1N1C(=O)NC(=O)/C(=C\c2cnn(-c3ccccc3)c2)C1=O,i,41,i,i,i,i,14,i,
Clc1ccc(C(c2ccc(Cl)cc2)n2cc[n+](CC(OCc3ccc(Cl)cc3Cl)c3ccc(Cl)cc3Cl)c2)cc1 (stereo not drawn),i,61,i,i,i,i,20,71,
NC(N)=N/N=C/c1ccc(N2CCOCC2)cc1,i,i,i,i,i,i,nt,nt,
Cc1cc([N+](=O)[O-])c2ccccc2[n+]1[O-],nt,31,i,nt,i,i,i,31,
CC1CCC(C(C)C)C(OC(=O)Cn2c(COc3ccccc3)[n+](C)c3ccccc32)C1 (stereo not drawn),i,i,i,i,i,29,nt,nt,MC4R barr ag=10;MOR-DOR barr ag=i
CC1CCCCN1CC(O)c1c[nH]c2ccccc12 (stereo not drawn),i,i,i,i,i,i,nt,nt,
CCOC(=O)c1c(NS(=O)(=O)c2ccccc2)n(CCCOC)c2nc3ccccc3nc12,i,i,38,i,i,i,nt,nt,NR2E3 ag confirm-1=i;PPARg-NCOR2 ag=i
O=C1NC(=O)C(=Cc2ccc(-c3ccc(Cl)cc3)o2)C(=O)N1,nt,44,i,nt,i,i,41,68,
Cc1ccc2n1Cc1cnnn1-c1ccccc1-2,i,i,nt,i,i,i,nt,nt,
Cc1nc2c(=O)n(C)c(=O)nc-2n(C)n1,i,i,38,i,114,i,nt,nt,NR2E3 ag confirm-1=40;PPARg-NCOR2 ag=64;NR2E3 ag confirm-2=100;VP16 counter=98
Cc1ccc(-n2c(C)cc(/C=C3/C(=O)NC(=O)N(Cc4ccco4)C3=O)c2C)cc1,i,i,i,i,i,i,nt,nt,
COC(=O)C1=C(c2cccc(OCc3ccccc3)c2)C[C@@H]2CC[C@H]1N2C(=O)NCc1cccc(F)c1,i,i,i,i,i,i,nt,nt,
CN(C)C(=O)O/N=C(\N)COc1ccc(C(C)(C)C)cc1,i,i,i,i,i,i,nt,nt,
CC12CCC3C(CC=C4CC5(CCC43C)OCCO5)C1CCC2=O (stereo not drawn),i,30,i,i,i,i,i,i,
O=C1NC(=O)N(Cc2ccc(F)cc2)C(=O)/C1=C/c1cccs1,i,68,i,i,i,i,i,i,
Cc1ccc(Cn2nc(C)c(C=O)c2Cl)cc1,i,31,i,i,i,i,i,i,
CC(=NCc1ccco1)c1c(O)n(Cc2ccccc2)c(=O)[nH]c1=O,i,i,i,i,i,i,nt,nt,
O=C1C(=O)c2ccccc2-c2ccccc21,i,i,37,i,i,i,nt,nt,NR2E3 ag confirm-1=39;PPARg-NCOR2 ag=84
O=C1NC(=O)C(=Cc2ccc(-c3ccc(F)cc3O)o2)C(=O)N1,i,53,i,i,i,i,13,29,

# From PubChem BioAssay
